# High-throughput results as filed in PubChem BioAssay.
# In the library only some 3.8% were active in any assay of this set; here they are far more common.
# INS promoter inh = TRM-6 insulin promoter activity inhibition; 130,000 compounds, 0.9% hits; TRM-6 cells (human fetal islet line), insulin promoter-eGFP reporter, imaging; reporter expression induced with tamoxifen; inhibition, % at 2 µM; AID 1273;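 active = inhibition above the mean plus 3 SD, with well images judged a real hit on visual review, cut at about 60% in these data, passing the limit was not always enough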
# NPY-Y1 PAM-ag = potentiators or agonists of human neuropeptide Y receptor Y1 | NPY-Y1 expressing cells, potentiator/agonist activation | AID 1304 | activation, % at 3.6 µM | 220,000 compounds, 0.37% hits; in the data active = activation above about 33%, passing the limit was not always enough;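 also: cells stimulated with NPY at EC10 then isoproterenol at EC100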
# Target sequence (P25929 whole entry, looked up): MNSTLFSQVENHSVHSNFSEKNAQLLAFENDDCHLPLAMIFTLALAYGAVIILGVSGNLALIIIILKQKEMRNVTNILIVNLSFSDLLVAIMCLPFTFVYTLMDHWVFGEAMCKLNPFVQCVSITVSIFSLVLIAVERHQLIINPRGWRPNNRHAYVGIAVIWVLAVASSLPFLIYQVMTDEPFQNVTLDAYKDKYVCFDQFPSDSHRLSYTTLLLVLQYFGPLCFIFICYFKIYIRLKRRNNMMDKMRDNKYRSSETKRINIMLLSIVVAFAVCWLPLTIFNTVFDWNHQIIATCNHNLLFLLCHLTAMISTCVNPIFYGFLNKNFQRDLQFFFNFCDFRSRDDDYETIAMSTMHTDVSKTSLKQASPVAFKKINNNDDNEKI
# NPY-Y1 antag = blocks the human neuropeptide Y Y1 receptor; P25929; HEK293-CNG Y1 cells, membrane potential fluorescence; NPY at EC95, then isoproterenol; inhibition, % at 3.6 µM; 200,000 compounds, 1% hits; AID 1040;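 active = inhibition above the campaign mean inhibition of all tested compounds plus 3 SD, cut at about 20% in these data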
#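 Material: HEK293 Y1/CNG channel cell line; also added: NPY (25 nM), isoproterenol (1 µM), Ro 20-1724 (25 µM); doses: one concentration, 3.6 µM, in 0.4% DMSO; schedule: compound incubation 1 h at room temperature, readout 45 min post-stimulation; technique: membrane potential fluorescence; measure: fluorescence ratio normalized to % inhibition between controls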
# NPY2 pot ag = potentiates or activates human NPY-Y2 receptor; P49146; cells expressing NPY-Y2, potentiator/agonist read-out; activation, % at 3.6 µM; 220,000 compounds, 0.45% hits; in the data active = activation above about 27%;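 also: cells stimulated with NPY near EC25 plus isoproterenol at EC100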
# NPY Y2 blocker = antagonists of human neuropeptide Y receptor Y2. P49146. NPY-Y2 expressing cells, antagonist mode. inhibition, % at 2.7 µM. 140,000 compounds, 0.99% hits. AID 793; in the data active = inhibition above about 17%
# RAM inhibit = inhibitors of the yeast RAM network. 190,000 compounds, 1.8% hits. S. cerevisiae dse1pr::URA3 reporter, 5-FOA growth OD615, 2 d; analog-sensitive cbk1-as2 kinase mutant strain. inhibition, % at 50 µM;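 active = inhibition above a set limit, 3 SD over mean compound inhibition, cut at about 8.4% in these data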;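 also: inhibition rescues growth on 5-FOA so higher OD means more RAM inhibition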
# Numbers stand for hits; - = inactive; . = no result given.
SMILES,INS promoter inh,NPY-Y1 PAM-ag,NPY-Y1 antag,NPY2 pot ag,NPY Y2 blocker,RAM inhibit
Cc1cc(Br)cn2cc(C(=O)O)nc12,-,-,-,-,.,-
CCN(Cc1ccncc1)Cc1c(O)ccc2cc(Br)ccc12,-,-,-,-,.,-
Cc1ccc(N(CC(=O)NCCc2ccc(F)cc2)S(=O)(=O)c2ccc(Cl)c([N+](=O)[O-])c2)c(C)c1,.,68,-,39,-,-
CC(=O)Nc1ncnc2c1c(-c1ccc(Cl)cc1)nn2C(C)(C)C,.,-,-,-,.,8.9
COc1ccc(NC(=O)c2ccco2)cc1NC(=O)c1ccc(Br)o1,73,-,-,-,-,-
CCN(CC)c1ccc(NC(=O)c2nc3nc(C)cc(C(F)F)n3n2)cc1,.,-,-,-,-,-
CN1CCN(CCc2cn3ncc(C#N)c3nc2-c2ccc(F)cc2)CC1,.,-,-,-,.,11
CCOC(=O)CCc1c(C)nc(SCCCn2c(=O)[nH]c3ccccc32)c(C#N)c1C,-,-,-,-,-,9.4
CC(CNC(=S)Nc1cc(F)cc(F)c1)CSc1ccc(Cl)cc1 (centres undefined),.,-,-,-,.,-
Cn1c(=O)c2c(nc(CN3CCc4ccccc4C3)n2CCc2ccccc2)n(C)c1=O,-,-,26,-,-,.
O=C(CN(c1ccccc1)S(=O)(=O)c1ccccc1)NCCSc1nc2ccccc2s1,.,-,-,-,-,-
CCN1C(=O)C(NC(C)=O)c2cc(Br)ccc21 (centres undefined),-,-,-,-,-,-
Cc1nc(N)sc1C(=O)NN,.,-,.,-,.,.
COc1ccccc1-c1cc(SC)c(C#N)c(=O)o1,-,-,-,-,-,9.3
CC1CC/C(=C\c2ccc3c(c2)OCO3)C(=O)/C1=C/c1ccc2c(c1)OCO2 (centres undefined),-,-,-,-,-,10
CCN1C/C(=C/c2cccc([N+](=O)[O-])c2)C(=O)/C(=C/c2cccc([N+](=O)[O-])c2)C1,100,-,-,-,-,-
Cc1cccc(C)c1OCC(O)Cn1nnc2ccccc21 (centres undefined),-,-,-,-,-,-
COC(=O)c1sc(NC(=O)c2ccc(Cn3cc(Cl)cn3)o2)c(C#N)c1C,-,60,-,36,-,-
CN(C)c1ccc(NS(=O)(=O)c2ccc(Cl)cc2)cc1,-,-,-,-,-,-
Cc1cccc(CSc2nnc(CCNC(=O)OC(C)(C)C)o2)c1,.,-,.,-,.,.
CCOc1ccccc1C(=O)N[C@H](C(=O)OCc1cc(=O)oc2cc(C)ccc12)C(C)C,-,-,-,-,-,9.7
N/C(=N/OC(=O)c1ccc(Cl)cc1)c1ncc([N+](=O)[O-])s1,.,-,.,-,.,.
Cc1ccc(OCc2nnc(SCc3ccc(C#N)cc3)n2-c2ccc(C)cc2)cc1,-,-,-,-,-,8.5
Cc1ccc(S(=O)(=O)N(C)C)cc1NC(=O)Nc1c(-c2ccccc2)noc1C,.,-,.,-,.,.
Cc1cc(N2CCOCC2)ccc1/C=C1\SC(=O)N(C(C)C)C1=O,.,-,-,-,-,11
SMILES,INS promoter inh,NPY-Y1 PAM-ag,NPY-Y1 antag,NPY2 pot ag,NPY Y2 blocker,RAM inhibit
CCCn1c(=N)n(CC(=O)O)c2ccccc21,-,-,-,-,-,-
CN(C)c1ccc(C2Nc3ccccc3C(=O)N2CCCN2CCOCC2)cc1 (centres undefined),.,-,.,-,.,.
CCOC(=O)c1c(C)[nH]c(N=Nc2cccc(OC)c2)c1C,.,-,-,-,.,-
Cc1ccc(Cn2cc(C(=O)c3ccc(F)cc3)c(=O)c3cc4c(cc32)OCCO4)cc1,-,-,-,-,-,10
CSCCC(NC(=O)c1ccc([N+](=O)[O-])cc1Cl)C(=O)OCC(=O)NCC(F)(F)F (centres undefined),.,-,-,-,-,-
O=C(O)c1ccccc1-n1c2ccccc2c2ccccc21,.,-,.,-,.,.
O=C1CCCC2=C1C(c1ccncc1)c1c(nc(SCc3ccccc3Cl)[nH]c1=O)N2 (centres undefined),-,-,-,-,-,-
COC(=O)c1cc(NC(=O)c2ccc(F)cc2)cc(C(=O)OC)c1,.,-,-,-,.,-
COC(=O)c1ccc(C(=O)OC)c(NC(=O)CSCc2ccc(Br)cc2)c1,.,-,-,-,-,11
COc1ccc(C2C(Oc3ccccc3)C(=O)N2c2ccc(C)c(C)c2)cc1OC (centres undefined),-,-,-,-,-,.
O=C(COC(=O)CCCOc1ccc(Cl)cc1Cl)Nc1cccc(Cl)c1,-,-,-,-,-,11
COc1ccc(N(CC(=O)N/N=C/c2ccc3c(c2)OCO3)S(=O)(=O)c2ccc(NC(C)=O)cc2)cc1,-,-,-,-,.,-
COc1cc(/C=C/C(=O)O)cc(S(=O)(=O)Nc2ccc3nc(SC)sc3c2)c1OC,.,-,-,-,.,-
O=C(O)COc1ccccc1/C=N/NC(=O)CSc1nnc(SCc2ccccc2)s1,.,-,.,-,.,.
CC1(C)CC(NC(=O)CCC2CCCC2)CC(C)(C)N1,-,-,-,-,-,-
COc1ccc(OCC(=O)Nc2ccccc2OC)cc1,.,-,-,-,-,-
CCN1CCCC1Cn1cnc2c([nH]c3ccc(OC)cc32)c1=O (centres undefined),.,-,.,-,.,.
CCc1ccc(OCCNC(=O)c2ccccc2SCc2ccc(F)cc2)cc1,-,-,-,-,-,-
COCCOC(=O)c1c(C)oc2ccc(OC(=O)c3ccc4c(c3)OCO4)cc12,.,-,-,-,-,10
COc1ccc(CNC(=O)COC(=O)CCCOc2ccc(Cl)cc2Cl)cc1,.,-,-,-,-,9.6
CCCn1c(SCC(=O)Nc2nc(C)cs2)nnc1-c1cccnc1,75,-,-,-,-,-
Cc1c(Cl)cccc1NC(=S)N1CCN(Cc2ccc3c(c2)OCO3)CC1,-,53,-,33,-,-
Cc1noc(C)c1C(=O)OCC(=O)C12CC3CC(CC(C3)C1)C2,.,-,-,-,.,-
Cc1ccc(C(CCN(Cc2ccccc2)C(=O)c2ccco2)c2ccco2)cc1 (centres undefined),-,-,-,-,-,11
CCOC(=O)Cc1csc(NC(=S)NC(=O)c2ccccc2Br)n1,-,-,-,-,-,8.6
CCCCOc1ccc(C(=O)N/C(=C\c2cccc([N+](=O)[O-])c2)C(=O)OCCC)cc1,.,-,-,-,-,-
COc1ccc(-n2c(Cc3cccn3C)nnc2SCC(=O)NC2CCCC2)cc1,100,-,-,-,-,-
